ChEMBL document CHEMBL3351269, “Phenylimidazoles as potent and selective inhibitors of coagulation factor XIa with in vivo antithrombotic activity” (J Med Chem, 2014)

How the values were obtained:
[1] = Plasma protein binding in rabbit at 0.5 mg/kg, iv; format: ADME, organism-based, Oryctolagus cuniculus; set-up: dose 0.5 mg/kg, route intravenous; settings: read-out: PPB (converted)
Coagulation factor XI [2] = biological target: T1, Coagulation factor XI (Homo sapiens, UniProt P03951); assay: Inhibition of human coagulation factor 11a using p-nitroaniline as substrate assessed as substrate hydrolysis by spectrophotometrically
In short: (§1)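 Purified human enzymes; reaction started by adding enzyme to substrate with or without inhibitor, excess substrate and inhibitor over enzyme, 1% DMSO, room temperature, 10–120 min. pNA read at 405 nm. FXIa, FXIIa and chymotrypsin in HEPES pH 7.4 with NaCl, KCl and PEG; FXa and kallikrein in phosphate pH 7.5; FVIIa in HEPES with CaCl2. IC50 from duplicates over 8–11 concentrations, converted to Ki assuming competitive inhibition.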

[3] = Inhibition of rabbit coagulation thrombin using pyro-Glu-Pro-Argp-NA as substrate by spectrophotometric analysis; set-up: species or system Oryctolagus cuniculus
[4] = Inhibition of rabbit plasma kallikrein using H-D-Pro-Phe-Arg-pNA as substrate; format: cell-free, Oryctolagus cuniculus
[5] = Inhibition of rabbit coagulation factor 11a using p-nitroaniline as substrate assessed as substrate hydrolysis at 37 degC by spectrophotometrically; set-up: species or system Oryctolagus cuniculus
In short: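 Rabbit FXIa, chromogenic pNA-release read at 405 nm, run at 37 °C. IC50 from duplicate determinations over 8–11 concentrations, converted to Ki by Ki = IC50/(1+[S]/Km), assuming competitive inhibition.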

[6] = Inhibition of human coagulation chymotrypsin using MeO-Suc-Arg-Pro-Tyr-pNA as substrate by spectrophotometric analysis; in short: as §1
[7] = Anticoagulant activity in healthy human plasma assessed as concentration required to 2 fold prolong clotting time by aPTT assay; format: functional
In short: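 Citrated human plasma from healthy volunteers (one-tenth volume 0.11 M buffered citrate; spun 2000g, 10 min, kept on ice). Inhibitor from 10 mM DMSO stock, diluted in plasma, up to seven concentrations. aPTT with Alexin: plasma warmed 1 min at 37 °C, reagent added, CaCl2 2 min later. Duplicates, as ratio to baseline. EC2x by linear interpolation, as total plasma concentration.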

[8] = Anticoagulant activity in rabbit plasma assessed as concentration required to 2 fold prolong clotting time by aPTT assay; format: functional, Oryctolagus cuniculus
Coagulation factor X [9] = biological target: Coagulation factor X (Homo sapiens, UniProt P00742); assay: Inhibition of human coagulation factor 10a using N-benzoyl-Ile-Glu-(OH, OMe)-Gly-Arg-pNA as substrate by spectrophotometric analysis; in short: as §1
Coagulation factor VII = biological target: T2, Coagulation factor VII (Oryctolagus cuniculus, UniProt P98139); assay: Inhibition of rabbit coagulation factor 7a using H-(D)-Ile-Pro-Arg-pNA as substrate by spectrophotometric analysis
T2 sequence (P98139 whole entry): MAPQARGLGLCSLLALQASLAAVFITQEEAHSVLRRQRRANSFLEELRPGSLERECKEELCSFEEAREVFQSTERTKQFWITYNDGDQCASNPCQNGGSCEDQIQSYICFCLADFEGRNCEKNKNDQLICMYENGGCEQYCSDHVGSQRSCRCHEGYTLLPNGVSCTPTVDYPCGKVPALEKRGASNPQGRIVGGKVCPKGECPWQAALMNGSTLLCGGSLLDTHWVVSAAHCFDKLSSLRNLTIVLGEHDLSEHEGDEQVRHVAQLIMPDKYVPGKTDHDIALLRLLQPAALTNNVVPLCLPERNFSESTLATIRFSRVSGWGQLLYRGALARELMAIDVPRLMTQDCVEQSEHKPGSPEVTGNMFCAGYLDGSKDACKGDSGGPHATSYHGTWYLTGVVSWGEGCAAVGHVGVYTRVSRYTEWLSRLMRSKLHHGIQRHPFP

[10] = Cmax in rabbit plasma at 0.5 mg/kg, iv; format: ADME, organism-based, Oryctolagus cuniculus; set-up: dose 0.5 mg/kg, route intravenous
In short: (§2)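 Single iv dose of 0.5 mg/kg in rabbits; concentrations measured in rabbit plasma.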

Plasma kallikrein = Plasma kallikrein (Homo sapiens, UniProt P03952); assay: Inhibition of human plasma kallikrein using H-D-Pro-Phe-Arg-pNA as substrate; in short: as §1
Prothrombin = Prothrombin (Homo sapiens, UniProt P00734); assay: Inhibition of human coagulation thrombin using pyro-Glu-Pro-Argp-NA as substrate by spectrophotometric analysis
In short: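 Purified enzymes (α-thrombin; trypsin) in 100 mM sodium phosphate pH 7.5, 200 mM NaCl, 0.5% PEG 8000, 1% DMSO final, room temperature. Enzyme added last to substrate ± inhibitor, with substrate and inhibitor in excess. pNA release read at 405 nm over 10−120 min. IC50 from duplicate runs over 8−11 concentrations, then converted to Ki assuming competitive inhibition, using Km.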

Coagulation factor X [11] = biological target: T3, Coagulation factor X (Oryctolagus cuniculus, UniProt O19045); assay: Inhibition of rabbit coagulation factor 10a using N-benzoyl-Ile-Glu-(OH, OMe)-Gly-Arg-pNA as substrate by spectrophotometric analysis
T3 sequence (O19045 whole entry): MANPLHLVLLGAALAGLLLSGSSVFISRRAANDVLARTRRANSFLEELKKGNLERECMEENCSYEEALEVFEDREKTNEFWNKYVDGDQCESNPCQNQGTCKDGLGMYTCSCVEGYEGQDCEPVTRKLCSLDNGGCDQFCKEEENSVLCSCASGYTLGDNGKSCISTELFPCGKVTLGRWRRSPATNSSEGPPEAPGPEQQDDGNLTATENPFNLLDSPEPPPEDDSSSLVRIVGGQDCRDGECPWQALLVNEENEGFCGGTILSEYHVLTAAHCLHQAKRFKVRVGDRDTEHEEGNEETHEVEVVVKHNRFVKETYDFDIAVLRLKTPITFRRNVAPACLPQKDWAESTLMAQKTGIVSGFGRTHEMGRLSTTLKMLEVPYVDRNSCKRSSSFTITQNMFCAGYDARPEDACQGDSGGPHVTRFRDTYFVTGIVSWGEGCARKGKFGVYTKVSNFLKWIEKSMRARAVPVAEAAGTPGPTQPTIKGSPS

Coagulation factor IX = Coagulation factor IX (Homo sapiens, UniProt P00740); assay: Inhibition of human coagulation factor 9a by spectrophotometric analysis
In short: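 Purified human factor IXa; buffer 50 mM Tris pH 7.4, 100 mM NaCl, 5 mM CaCl2, 0.5% PEG 8000, 2% DMSO; room temperature. Reaction started with enzyme added to substrate ± inhibitor, in excess substrate and inhibitor, for 10–120 min. Rate read as pNA A405 or AMC fluorescence. Duplicate IC50s from 8–11 concentrations; Ki = IC50/(1+[S]/Km), assuming competitive inhibition.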

[12] = Half life in rabbit plasma at 0.5 mg/kg, iv; format: ADME, organism-based, Oryctolagus cuniculus; set-up: dose 0.5 mg/kg, route intravenous; in short: as §2
[13] = Mean residence time in rabbit plasma at 0.5 mg/kg, iv; format: ADME, organism-based, Oryctolagus cuniculus; set-up: dose 0.5 mg/kg, route intravenous; in short: as §2
Coagulation factor XI [14] = biological target: T1, Coagulation factor XI; assay: Inhibition of human coagulation factor 11a using p-nitroaniline as substrate assessed as substrate hydrolysis at 37 degC by spectrophotometrically
In short: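 Purified human FXIa in 50 mM HEPES pH 7.4, 145 mM NaCl, 5 mM KCl, 0.1% PEG 8000, run at 37 °C, 1% DMSO final. Enzyme added last to substrate ± inhibitor, with substrate and inhibitor in excess. pNA release read at 405 nm. IC50 from duplicate 8–11-point series, converted to Ki assuming competitive inhibition, Ki = IC50/(1+[S]/Km).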

T1 sequence (P03951 19-387 limits assumed): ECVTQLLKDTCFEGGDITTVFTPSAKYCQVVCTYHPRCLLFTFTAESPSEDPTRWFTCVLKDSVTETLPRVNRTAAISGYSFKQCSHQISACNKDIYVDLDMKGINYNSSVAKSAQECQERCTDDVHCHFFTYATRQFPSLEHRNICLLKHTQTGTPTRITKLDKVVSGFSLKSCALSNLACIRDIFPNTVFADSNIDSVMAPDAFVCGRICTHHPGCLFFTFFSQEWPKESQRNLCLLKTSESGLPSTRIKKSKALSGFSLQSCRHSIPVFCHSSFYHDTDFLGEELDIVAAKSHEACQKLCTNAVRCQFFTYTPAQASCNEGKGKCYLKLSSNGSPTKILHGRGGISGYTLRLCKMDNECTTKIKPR
T1 sequence (P03951 388-625 limits assumed): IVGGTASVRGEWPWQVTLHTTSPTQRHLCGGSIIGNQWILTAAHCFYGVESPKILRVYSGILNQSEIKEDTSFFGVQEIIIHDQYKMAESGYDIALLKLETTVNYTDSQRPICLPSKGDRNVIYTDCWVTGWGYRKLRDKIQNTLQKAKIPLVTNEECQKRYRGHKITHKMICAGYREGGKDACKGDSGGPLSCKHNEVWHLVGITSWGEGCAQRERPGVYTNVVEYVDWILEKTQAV
Sequence of Coagulation factor X (Homo sapiens, UniProt P00742) (P00742 41-179 limits assumed): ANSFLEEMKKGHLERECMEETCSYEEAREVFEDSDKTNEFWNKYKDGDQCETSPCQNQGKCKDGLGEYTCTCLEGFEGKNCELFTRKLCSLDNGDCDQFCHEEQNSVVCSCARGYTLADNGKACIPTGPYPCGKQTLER
Sequence of Coagulation factor X (Homo sapiens, UniProt P00742) (P00742 235-488 limits assumed): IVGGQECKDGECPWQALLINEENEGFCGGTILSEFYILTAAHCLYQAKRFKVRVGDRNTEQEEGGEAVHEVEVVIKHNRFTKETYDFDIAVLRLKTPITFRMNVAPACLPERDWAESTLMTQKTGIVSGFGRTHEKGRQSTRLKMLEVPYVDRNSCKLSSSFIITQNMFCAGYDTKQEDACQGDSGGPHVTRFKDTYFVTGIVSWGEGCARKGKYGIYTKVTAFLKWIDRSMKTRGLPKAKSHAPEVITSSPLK
Sequence of Coagulation factor IX (P00740 47-191 limits assumed): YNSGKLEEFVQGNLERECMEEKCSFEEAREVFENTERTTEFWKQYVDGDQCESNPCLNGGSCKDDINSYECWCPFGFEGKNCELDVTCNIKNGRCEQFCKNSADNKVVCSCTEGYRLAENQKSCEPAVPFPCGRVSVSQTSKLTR
Sequence of Coagulation factor IX (P00740 227-461 limits assumed): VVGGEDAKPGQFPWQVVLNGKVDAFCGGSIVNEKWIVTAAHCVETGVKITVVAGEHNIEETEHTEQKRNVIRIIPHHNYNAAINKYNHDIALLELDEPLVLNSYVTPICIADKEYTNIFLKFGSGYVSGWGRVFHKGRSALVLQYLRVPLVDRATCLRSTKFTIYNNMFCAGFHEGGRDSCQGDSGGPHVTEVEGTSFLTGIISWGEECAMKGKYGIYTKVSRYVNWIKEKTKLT
Sequence of Plasma kallikrein (P03952 20-390 limits assumed): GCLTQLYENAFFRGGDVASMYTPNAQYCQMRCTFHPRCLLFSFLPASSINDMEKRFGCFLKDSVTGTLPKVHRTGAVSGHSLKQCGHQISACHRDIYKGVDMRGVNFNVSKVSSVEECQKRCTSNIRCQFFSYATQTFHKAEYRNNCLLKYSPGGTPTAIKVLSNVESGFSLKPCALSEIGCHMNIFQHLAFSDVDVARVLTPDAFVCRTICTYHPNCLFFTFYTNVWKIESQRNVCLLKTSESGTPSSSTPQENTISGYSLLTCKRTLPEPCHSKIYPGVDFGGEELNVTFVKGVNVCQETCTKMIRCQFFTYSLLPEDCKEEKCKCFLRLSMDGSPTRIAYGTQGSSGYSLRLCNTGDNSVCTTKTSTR
Sequence of Plasma kallikrein (P03952 391-638 limits assumed): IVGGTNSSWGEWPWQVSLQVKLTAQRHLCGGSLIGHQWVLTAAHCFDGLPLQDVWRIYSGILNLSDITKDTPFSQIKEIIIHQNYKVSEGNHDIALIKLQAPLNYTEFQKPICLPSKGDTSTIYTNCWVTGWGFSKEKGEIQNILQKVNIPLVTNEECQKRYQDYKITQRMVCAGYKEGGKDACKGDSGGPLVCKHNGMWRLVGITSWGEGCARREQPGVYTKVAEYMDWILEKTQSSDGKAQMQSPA

## NC[C@H]1CC[C@H](C(=O)N[C@@H](Cc2ccccc2)c2nc(-c3ccc4c(N)n[nH]c4c3)c(Cl)[nH]2)CC1.O=C(O)C(F)(F)F
[1]
  fraction unbound: 0.15
Coagulation factor XI [2]
  Ki: 0.3 nM
[3]
  Ki: > 20000 nM
[4]
  Ki: 21 nM
[5]
  Ki: 1.2 nM
[6]
  Ki: > 20800 nM
[7]
  2aPTT: 1 µM
[8]
  2aPTT: 2 µM
Coagulation factor X [9]
  Ki: 6390 nM
Coagulation factor VII
  Ki: 10000 nM
[10]
  Cmax: 2470 nM
Plasma kallikrein
  Ki: 5 nM
Prothrombin
  Ki: > 12600 nM
Coagulation factor X [11]
  Ki: > 10000 nM
Coagulation factor IX
  Ki: > 34900 nM
[12]
  half-life: 60 min
[13]
  MRT: 36 min
Coagulation factor XI [14]
  Ki: 0.8 nM
